The array DNA melting data of Ke et al. (doi:10.1101/2024.01.08.574731)

Legend:
[1] = folding enthalpy; higher = less favourable; fluorescence melt of hairpins on a sequencing array, two-state fit; details: sodium 0.088 M
How it was run: (§1)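 Cy3 signals were normalised both to pre-quench Cy3 and to control constructs. They came from library hairpins carrying annealed Cy3 and quencher oligos on a sequenced MiSeq flow cell, imaged in 50 mM Na-HEPES pH 8.0, 25 mM NaCl, in 2.5 °C steps up to 60 °C. Bootstrapped two-state fits gave melting temperature and folding enthalpy, and four replicates were combined by inverse variance. Fitted temperatures were then raised by 9.35 °C to match UV melts.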

[2] = melting temperature; fluorescence melt of hairpins on a sequencing array, two-state fit, raised by 9.35 °C to match UV melts; details: sodium 0.088 M
How it was run: as §1

Sequence | folding enthalpy [1] | Tm [2]
GTCTAACGAAAGTTGGAC (((.(((....))).))) | -19.8 kcal/mol | 52 °C
GTCTAACGAAAGTTTGAC (((.(((....))).))) | -36.7 kcal/mol | 47.6 °C
GTCTAAGAAATTAGAC ((((((....)))))) | -25.8 kcal/mol | 40.4 °C
GTCTAAGGAAACTTGGAC (((.(((....))).))) | -21.9 kcal/mol | 40.2 °C
GTCTAATCGAAAGATGAC (((..(((....)))))) | -14.8 kcal/mol | 31.6 °C
GTCTACCCGAAAGGGGAC (((..(((....)))))) | -13.8 kcal/mol | 36.2 °C
GTCTACCGAAAGGTGGAC (((.(((....))).))) | -41.5 kcal/mol | 60.6 °C
GTCTACGAAAGTAAGAC ((((((....))).))) | -24.2 kcal/mol | 46.5 °C
GTCTACGAAAGTAATGAC ((((((....)))..))) | -17.6 kcal/mol | 30.7 °C
GTCTACGAAAGTAGGGAC ((((((....)))..))) | -16.2 kcal/mol | 32.3 °C
GTCTACGAAAGTATAGAC ((((((....)))..))) | -24.4 kcal/mol | 36.2 °C
GTCTACGGAAACGTAGGC (.(((((....))))).) | -29.2 kcal/mol | 51.2 °C
GTCTAGGAAACTAGAC ((((((....)))))) | -39.2 kcal/mol | 50.8 °C
GTCTAGGGAAACCTAGAC (((((((....))))))) | -40.4 kcal/mol | 56.2 °C
GTCTAGGGAAACCTGGAC (((.(((....))).))) | -30.2 kcal/mol | 47.4 °C
GTCTATACGAAAGTAGAC (((..(((....)))))) | -21.8 kcal/mol | 36.7 °C
GTCTATGGAAACATAGAC (((((((....))))))) | -42.7 kcal/mol | 54.9 °C
GTCTATGGAAACGTAGAC (((((.(....).))))) | -31.8 kcal/mol | 43.7 °C
GTCTCCACGAAAGTGGAC (((..(((....)))))) | -7.36 kcal/mol | 32.2 °C
GTCTCCCGAAAGGGGAC (((.(((....)))))) | -31.4 kcal/mol | 54.8 °C
GTCTCCGAAAGGAAAGAC ((((((....)))..))) | -23.1 kcal/mol | 42.4 °C
GTCTCCGAAAGGAAGGAC ((((((....)))..))) | -16.5 kcal/mol | 36.2 °C
GTCTCCGAAAGGACGAC ((((((....))).))) | -27.5 kcal/mol | 46.7 °C

Sequence | folding enthalpy [1] | Tm [2]
GTCTCCGCGAAAGCGGAC (((..(((....)))))) | -6.7 kcal/mol | 34.2 °C
GTCTCGAAAGAGAC (((((....))))) | -24.8 kcal/mol | 60.5 °C
GTCTCGGGAAACCGGGAC (((.(((....))).))) | -38.4 kcal/mol | 55.3 °C
GTCTCGGGAAACTGGGAC (((.(.(....).).))) | -29.3 kcal/mol | 37.2 °C
GTCTCTCGAAAGAGCGAC (((.(((....))).))) | -25.6 kcal/mol | 46.3 °C
GTCTGAGGAAACTCGGAC (((.(((....))).))) | -36.2 kcal/mol | 49.4 °C
GTCTGATCGAAAGATGAC (((..(((....)))))) | -19.8 kcal/mol | 30.1 °C
GTCTGCCGAAAGGCCGAC (((.(((....))).))) | -25.6 kcal/mol | 54.1 °C
GTCTGCGAAAGCAGGAC ((((((....))).))) | -11.4 kcal/mol | 57.8 °C
GTCTGCGGAAACGCAGGC (.(((((....))))).) | -19.6 kcal/mol | 63.9 °C
GTCTGCGGAAACGCGGAC (((.(((....))).))) | -39.2 kcal/mol | 63.7 °C
GTCTGCGGAAACGTAGAC ((((.((....)).)))) | -37.8 kcal/mol | 53.2 °C
GTCTGGGAAACCAGAC ((((((....)))))) | -38.3 kcal/mol | 58.3 °C
GTCTGGGCGAAAGCCGAC (((..(((....)))))) | -14.6 kcal/mol | 44.4 °C
GTCTGGGGAAACCCAGGC (.(((((....))))).) | -28.1 kcal/mol | 55.5 °C
GTCTGGGGAAACTCAGAC (((((.(....).))))) | -43.7 kcal/mol | 49.1 °C
GTCTGTCGAAAGACCGAC (((.(((....))).))) | -27.8 kcal/mol | 47.7 °C
GTCTGTCGAAAGACGAC (((.(((....)))))) | -28.6 kcal/mol | 51.5 °C
GTCTGTGGAAACACAAAC ((.((((....)))).)) | -12.3 kcal/mol | 28.1 °C
GTCTGTGGAAACACAGGC (.(((((....))))).) | -32.4 kcal/mol | 53.7 °C
GTCTGTGGAAACACGGAC (((.(((....))).))) | -34.9 kcal/mol | 53 °C
GTCTGTGGAAACATAGGC (.((.((....)).)).) | -16.4 kcal/mol | 31.3 °C
GTCTTAGAAATAAGAC ((((((....)))))) | -26.5 kcal/mol | 43.4 °C

Sequence | folding enthalpy [1] | Tm [2]
GTCTTAGGAAACCAAGAC (((((.(....).))))) | -30.9 kcal/mol | 34.4 °C
GTCTTCACGAAAGTGGAC (((..(((....)))))) | -14.2 kcal/mol | 31.9 °C
GTCTTCGAAAGAACGAC ((((((....))).))) | -21.2 kcal/mol | 37.6 °C
GTCTTCGAAAGAATGGAC ((((((....)))..))) | -14.9 kcal/mol | 27.2 °C
GTCTTGGGAAACCAAGAC (((((((....))))))) | -46.4 kcal/mol | 62.1 °C
GTCTTGGGAAACTAAGAC (((((.(....).))))) | -34.9 kcal/mol | 42.8 °C
GTGAAACGAAAGTTCAC (((.(((....)))))) | -18.3 kcal/mol | 47.6 °C
GTGAAACGAAAGTTCCAC (((.(((....))).))) | -22.8 kcal/mol | 43.9 °C
GTGAAAGGAAACCTTCAC (((((.(....).))))) | -27 kcal/mol | 36.5 °C
GTGAAAGGAAACTCTCAC ((((.((....)).)))) | -12.6 kcal/mol | 26.5 °C
GTGAACCCGAAAGGGCAC (((..(((....)))))) | -15.8 kcal/mol | 38.9 °C
GTGAACCGAAAGGTACAC (((.(((....))).))) | -35.7 kcal/mol | 54.3 °C
GTGAACGAAAGTTCACAC ((((((....)))..))) | -10.8 kcal/mol | 66.6 °C
GTGAACGAAAGTTCCCAC ((((((....)))..))) | -10.9 kcal/mol | 29.7 °C
GTGAACGAAAGTTTTCAC ((((((....)))..))) | -15.6 kcal/mol | 31.1 °C
GTGAACGGAAACATTCAC (((((.(....).))))) | -31.7 kcal/mol | 35.4 °C
GTGAACGGAAACGCTCAC ((((.((....)).)))) | -31.5 kcal/mol | 47.6 °C
GTGAAGCGAAAGCTCCAC (((.(((....))).))) | -24 kcal/mol | 50 °C
GTGAAGGGAAACCTCCAC (((.(((....))).))) | -19.9 kcal/mol | 38.5 °C
GTGAAGTCGAAAGACCAC (((..(((....)))))) | -23.9 kcal/mol | 38.3 °C
GTGAATCGAAAGATGCAC (((.(((....))).))) | -31.4 kcal/mol | 50.3 °C
GTGACAGCGAAAGCTCAC (((..(((....)))))) | -21.6 kcal/mol | 41.4 °C
GTGACCCCGAAAGGGCAC (((..(((....)))))) | -24.9 kcal/mol | 50.8 °C

Sequence | folding enthalpy [1] | Tm [2]
GTGACCCGAAAGGGCCAC (((.(((....))).))) | -41 kcal/mol | 59.5 °C
GTGACCGAAAGGTATCAC ((((((....)))..))) | -14.8 kcal/mol | 39.7 °C
GTGACCGAAAGGTCCAC ((((((....))).))) | -11.3 kcal/mol | 47.1 °C
GTGACCGAAAGGTTGCAC ((((((....)))..))) | -13.8 kcal/mol | 42.2 °C
GTGACCGGAAACGGTCGC (.(((((....))))).) | -19.9 kcal/mol | 63.5 °C
GTGACTACGAAAGTACAC (((..(((....)))))) | -6.75 kcal/mol | 29.3 °C
GTGACTCGAAAGAGACAC (((.(((....))).))) | -32.1 kcal/mol | 54.3 °C
GTGACTGCGAAAGCACAC (((..(((....)))))) | -8.82 kcal/mol | 38.8 °C
GTGACTGGAAACGGTCAC (((((.(....).))))) | -49.6 kcal/mol | 53.2 °C
GTGAGATCGAAAGATCAC (((..(((....)))))) | -17.6 kcal/mol | 45.6 °C
GTGAGCCCGAAAGGGCAC (((..(((....)))))) | -11.2 kcal/mol | 52.5 °C
GTGAGCGAAAGCTCCCAC ((((((....)))..))) | -8.27 kcal/mol | 36.4 °C
GTGAGCGAAAGCTGACAC ((((((....)))..))) | -16.6 kcal/mol | 41.2 °C
GTGAGCGAAAGCTGGCAC ((((((....)))..))) | -9 kcal/mol | 43 °C
GTGAGCGAAAGCTTCCAC ((((((....)))..))) | -15.2 kcal/mol | 28.7 °C
GTGAGCGAAAGCTTGCAC ((((((....)))..))) | -7.82 kcal/mol | 51.4 °C
GTGAGGCGAAAGCCCAC (((.(((....)))))) | -18.4 kcal/mol | 61.8 °C
GTGAGGGAAACCTCAC ((((((....)))))) | -31.7 kcal/mol | 60.2 °C
GTGAGGGGAAACCCTTGC (..((((....))))..) | -16.4 kcal/mol | 38.7 °C
GTGAGGGGAAACTCTCAC (((((.(....).))))) | -32 kcal/mol | 49.4 °C
GTGAGGTCGAAAGACCAC (((..(((....)))))) | -13 kcal/mol | 48.9 °C
GTGAGTACGAAAGTACAC (((..(((....)))))) | -16.3 kcal/mol | 42.2 °C
